What was measured:
L1210 = assay: Cytotoxicity against mouse L1210 cells after 48 hrs by microculture tetrazolium assay; type: functional, cell-based; conditions: L1210, 48 h
Summary of the method: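 L1210 cells maintained in RPMI 1640 plus 10% fetal calf serum, 2 mM L-glutamine, penicillin, streptomycin and 10 mM HEPES (pH 7.4). Drug exposure at nine serial dilutions in triplicate for four doubling times (48 h). Microculture tetrazolium read-out; results given as IC50.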

[1] = Cytotoxicity against human KB3-1 cells after 96 hrs by microculture tetrazolium assay; type: functional, cell-based; conditions: KB 3-1, 96 h
Summary of the method: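 KB-3-1 cells grown in DMEM with 10% fetal calf serum, 2 mM L-glutamine, penicillin, streptomycin and 10 mM HEPES (pH 7.4). Exposed to graded drug concentrations (nine serial dilutions, triplicate) for four doubling times (96 h). Viability read by microculture tetrazolium assay; IC50 reported.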

## COc1cc(OC(C)(C)CO)c(CO)c2c1c(=O)c1cc3ccccc3cc1n2C
L1210
  IC50: 1.3 µM
[1]
  IC50: 26.2 µM

## COc1ccc2c(=O)c3cc4ccccc4cc3n(C)c2c1COC(C)=O
L1210
  IC50: 18.5 µM
[1]
  IC50: 7.9 µM

## COCc1c(OC)cc(OC)c2c(=O)c3ccccc3n(C)c12
L1210
  IC50: 51.7 µM
[1]
  IC50: 36.2 µM

## COc1ccc2c(=O)c3cc4ccccc4cc3n(C)c2c1CO
L1210
  IC50: 34.6 µM
[1]
  IC50: 22.5 µM

## COc1cc2c(c3c1c(=O)c1cc4ccccc4cc1n3C)[C@@H](OC(C)=O)[C@@H](OC(C)=O)C(C)(C)O2 (relative stereo)
[1]
  IC50: 0.095 µM

## COc1cc(OC(C)(C)COC(C)=O)c(COC(C)=O)c2c1c(=O)c1cc3ccccc3cc1n2C
L1210
  IC50: 3 µM
[1]
  IC50: 4.9 µM

## COc1ccc2c(=O)c3ccccc3n(C)c2c1CO
L1210
  IC50: 13.9 µM

## COc1ccc2c(=O)c3ccccc3n(C)c2c1COC(C)=O
L1210
  IC50: 24 µM

## COc1cc(OC)c2c(=O)c3ccccc3n(C)c2c1CO
L1210
  IC50: 23.9 µM
[1]
  IC50: 34.1 µM

## COc1cc(OC)c2c(=O)c3ccccc3n(C)c2c1COC(C)=O
L1210
  IC50: 39.9 µM
[1]
  IC50: 17.7 µM
